Test results as given in publication PMC3355950 (The Journal of Neuroscience, 2012).

Key:
Assay in all cases: Two-electrode voltage-clamp recordings, Xenopus oocytes
Assay type in all cases: cell-based
[1] = target: GluN1/2A-(2D S2) (Rattus norvegicus, UniProt P35439+Q00959, D675E/D715E/E790M/F680L/F708Y/G712R/G740R/G786D/H674Q/I755V/K668R/K738M/M788I/N696S/P770R/Q661T/Q703S/Q766H/Q774P/R681K/R692K/R711P/R741K/S677Y/S719Q/S758T/T663S/T706V/T722A/T793R/T797S/V718T/V783L/Y676Q/Y700D/Y754K); settings: 100 μM glutamate + 3 μM glycine; N.E. = no effect at 10 μM TCN-201
Summary of the method: (§1)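 cRNA from linearized constructs injected into female Xenopus laevis oocytes. Two-electrode voltage clamp done 3–4 d later at 23°C, holding at −40 mV, in 90 NaCl, 1 KCl, 10 HEPES, 0.5 BaCl₂, 0.01 EDTA (mM), pH 7.4. […] Max inhibition is (control − residual at saturating compound)/control.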

[2] = target: GluA1 AMPA receptors (Rattus norvegicus, UniProt P19490); settings: 10 μM TCN-201
GluA1 AMPA receptors, sequence (P19490 19-907): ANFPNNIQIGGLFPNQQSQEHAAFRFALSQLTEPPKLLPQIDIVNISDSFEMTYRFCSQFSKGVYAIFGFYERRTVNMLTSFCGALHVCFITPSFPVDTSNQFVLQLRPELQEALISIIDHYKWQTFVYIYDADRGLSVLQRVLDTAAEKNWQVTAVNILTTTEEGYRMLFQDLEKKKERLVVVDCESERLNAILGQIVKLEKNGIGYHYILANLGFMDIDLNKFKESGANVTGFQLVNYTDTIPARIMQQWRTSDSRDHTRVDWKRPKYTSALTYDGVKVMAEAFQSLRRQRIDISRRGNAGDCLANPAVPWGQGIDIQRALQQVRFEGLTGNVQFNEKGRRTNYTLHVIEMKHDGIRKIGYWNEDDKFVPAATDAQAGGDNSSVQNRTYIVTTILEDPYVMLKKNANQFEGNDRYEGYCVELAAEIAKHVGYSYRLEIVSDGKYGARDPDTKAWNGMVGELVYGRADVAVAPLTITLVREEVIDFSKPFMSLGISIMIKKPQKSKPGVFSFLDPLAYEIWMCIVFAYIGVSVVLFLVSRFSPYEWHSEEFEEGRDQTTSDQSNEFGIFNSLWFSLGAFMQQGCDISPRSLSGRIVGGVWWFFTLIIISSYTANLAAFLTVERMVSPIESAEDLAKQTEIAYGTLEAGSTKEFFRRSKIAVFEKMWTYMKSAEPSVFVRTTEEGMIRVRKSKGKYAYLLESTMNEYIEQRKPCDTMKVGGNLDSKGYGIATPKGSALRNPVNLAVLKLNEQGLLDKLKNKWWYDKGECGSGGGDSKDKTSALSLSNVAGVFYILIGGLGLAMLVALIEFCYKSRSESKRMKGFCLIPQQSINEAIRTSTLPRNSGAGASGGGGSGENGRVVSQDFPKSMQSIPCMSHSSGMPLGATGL
Summary of the method: (§2)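 Xenopus laevis oocytes (female) were injected with in vitro transcribed cRNA and recorded by two-electrode voltage clamp 3–4 d after injection at 23°C, holding at −40 mV. Voltage and current electrodes held 0.3 and 3.0 M KCl.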

[3] = target: GluN1/GluN2A V783W (Rattus norvegicus, UniProt P35439+Q00959, V783W); settings: 100 μM glutamate + 3 μM glycine
[4] = target: GluN1/GluN2A M788A (Rattus norvegicus, UniProt P35439+Q00959, M788A); settings: 100 μM glutamate + 3 μM glycine
[5] = target: GluN1/GluN2A E790M (Rattus norvegicus, UniProt P35439+Q00959, E790M); settings: 100 μM glutamate + 3 μM glycine
[6] = target: GluN1/GluN2A T793R (Rattus norvegicus, UniProt P35439+Q00959, T793R); settings: 100 μM glutamate + 3 μM glycine
[7] = target: GluN1/2A-(2D S1+S2) (Rattus norvegicus, UniProt P35439+Q00959, A414R/D421P/D675E/D715E/DELINS438-452SQLNRTHSPPPDAPRPE/E427G/E790M/F680L/F708Y/G712R/G740R/G786D/H674Q/I408V/I422A/I755V/K454R/K466R/K472G/K668R/K738M/L425I/M788I/N404Q/N432D/N490D/N491G/N696S/P770R/Q661T/Q703S/Q766H/Q774P/R469H/R681K/R692K/R711P/R741K/S407T/S468A/S538A/S677Y/S719Q/S758T/T426S/T433S/T474S/T663S/T706V/T722A/T793R/T797S/V409A/V430I/V471I/V489I/V501F/V506D/V509I/V521I/V718T/V783L/Y676Q/Y700D/Y754K); settings: 100 μM glutamate plus 30 μM glycine
[8] = target: GluN1/GluN2A G786A (Rattus norvegicus, UniProt P35439+Q00959, G786A); settings: 100 μM glutamate + 3 μM glycine
[9] = target: GluN1/GluN2A V783H (Rattus norvegicus, UniProt P35439+Q00959, V783H); settings: 100 μM glutamate + 3 μM glycine
[10] = target: GluN1/GluN2A E789A (Rattus norvegicus, UniProt P35439+Q00959, E789A); settings: 100 μM glutamate + 3 μM glycine
[11] = target: GluN1/GluN2A V783S (Rattus norvegicus, UniProt P35439+Q00959, V783S); settings: 100 μM glutamate + 3 μM glycine
[12] = target: GluK2 kainate receptors (Rattus norvegicus, UniProt P42260); settings: 10 μM TCN-201
GluK2 kainate receptors, sequence (P42260 32-908): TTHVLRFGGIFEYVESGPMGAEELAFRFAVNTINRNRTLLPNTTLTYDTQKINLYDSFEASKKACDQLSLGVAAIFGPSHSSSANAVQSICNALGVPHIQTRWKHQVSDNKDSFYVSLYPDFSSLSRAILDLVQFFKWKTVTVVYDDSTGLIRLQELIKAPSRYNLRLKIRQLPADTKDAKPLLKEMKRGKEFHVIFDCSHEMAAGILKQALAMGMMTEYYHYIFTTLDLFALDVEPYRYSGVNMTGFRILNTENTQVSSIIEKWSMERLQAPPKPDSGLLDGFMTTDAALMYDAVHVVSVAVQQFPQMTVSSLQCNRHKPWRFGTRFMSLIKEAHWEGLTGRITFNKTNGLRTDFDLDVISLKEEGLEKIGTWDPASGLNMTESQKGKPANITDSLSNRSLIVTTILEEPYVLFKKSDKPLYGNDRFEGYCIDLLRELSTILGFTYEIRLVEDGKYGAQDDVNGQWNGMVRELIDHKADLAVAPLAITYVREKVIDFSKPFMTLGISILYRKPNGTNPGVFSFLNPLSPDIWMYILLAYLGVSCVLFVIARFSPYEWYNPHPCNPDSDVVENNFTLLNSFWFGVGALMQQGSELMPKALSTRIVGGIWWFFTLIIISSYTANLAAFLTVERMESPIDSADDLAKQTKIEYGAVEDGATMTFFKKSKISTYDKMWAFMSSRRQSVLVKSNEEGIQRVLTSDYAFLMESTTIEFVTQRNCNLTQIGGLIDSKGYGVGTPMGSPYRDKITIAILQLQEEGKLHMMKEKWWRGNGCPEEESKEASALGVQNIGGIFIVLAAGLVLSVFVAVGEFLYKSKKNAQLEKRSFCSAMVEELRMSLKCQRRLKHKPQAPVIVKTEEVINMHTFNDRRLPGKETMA
Summary of the method: as §2

[13] = target: GluN1 F754A co-expressed with GluN2A (Rattus norvegicus, UniProt P35439+Q00959, F754A); settings: 100 μM glutamate + 3 μM glycine
[14] = target: GluN1/GluN2A L779A (Rattus norvegicus, UniProt P35439+Q00959, L779A); settings: 100 μM glutamate + 3 μM glycine
[15] = target: GluN1/2A-(2D M1M2M3) (Rattus norvegicus, UniProt P35439+Q00959, A555P/A572T/A593R/A604S/F553Y/F579L/F658Y/G610A/H595G/I567T/I571V/K590T/K623R/L565C/N587S/P597S/Q620E/S556A/S569V/S598T/S632L/V575I); settings: 100 μM glutamate plus 30 μM glycine; vs GluN1/GluN2A
[16] = target: GluN1/2D-(2A S1) (Rattus norvegicus, UniProt P35439+Q62645, A432V/A445I/A493S/A563S/D455N/D515N/D531V/DELINS461-477KFVKINNSTNEGMNV/F526V/G450E/G497K/G516N/H494R/I448L/I453V/I496V/I514V/I534V/I546V/P444D/R437A/R479K/R491K/S449T/S456T/S499T/T430S/V431I); settings: 100 μM glutamate + 3 μM glycine; N.E. = no effect at 10 μM TCN-201
Summary of the method: as §1

[17] = target: GluN1/GluN2C (Rattus norvegicus, UniProt P35439+Q00961); settings: 100 μM glutamate + 3 μM glycine; N.E. = no effect at 10 μM TCN-201
GluN1/GluN2C, sequence (Q00961 20-1237, other chains not shown): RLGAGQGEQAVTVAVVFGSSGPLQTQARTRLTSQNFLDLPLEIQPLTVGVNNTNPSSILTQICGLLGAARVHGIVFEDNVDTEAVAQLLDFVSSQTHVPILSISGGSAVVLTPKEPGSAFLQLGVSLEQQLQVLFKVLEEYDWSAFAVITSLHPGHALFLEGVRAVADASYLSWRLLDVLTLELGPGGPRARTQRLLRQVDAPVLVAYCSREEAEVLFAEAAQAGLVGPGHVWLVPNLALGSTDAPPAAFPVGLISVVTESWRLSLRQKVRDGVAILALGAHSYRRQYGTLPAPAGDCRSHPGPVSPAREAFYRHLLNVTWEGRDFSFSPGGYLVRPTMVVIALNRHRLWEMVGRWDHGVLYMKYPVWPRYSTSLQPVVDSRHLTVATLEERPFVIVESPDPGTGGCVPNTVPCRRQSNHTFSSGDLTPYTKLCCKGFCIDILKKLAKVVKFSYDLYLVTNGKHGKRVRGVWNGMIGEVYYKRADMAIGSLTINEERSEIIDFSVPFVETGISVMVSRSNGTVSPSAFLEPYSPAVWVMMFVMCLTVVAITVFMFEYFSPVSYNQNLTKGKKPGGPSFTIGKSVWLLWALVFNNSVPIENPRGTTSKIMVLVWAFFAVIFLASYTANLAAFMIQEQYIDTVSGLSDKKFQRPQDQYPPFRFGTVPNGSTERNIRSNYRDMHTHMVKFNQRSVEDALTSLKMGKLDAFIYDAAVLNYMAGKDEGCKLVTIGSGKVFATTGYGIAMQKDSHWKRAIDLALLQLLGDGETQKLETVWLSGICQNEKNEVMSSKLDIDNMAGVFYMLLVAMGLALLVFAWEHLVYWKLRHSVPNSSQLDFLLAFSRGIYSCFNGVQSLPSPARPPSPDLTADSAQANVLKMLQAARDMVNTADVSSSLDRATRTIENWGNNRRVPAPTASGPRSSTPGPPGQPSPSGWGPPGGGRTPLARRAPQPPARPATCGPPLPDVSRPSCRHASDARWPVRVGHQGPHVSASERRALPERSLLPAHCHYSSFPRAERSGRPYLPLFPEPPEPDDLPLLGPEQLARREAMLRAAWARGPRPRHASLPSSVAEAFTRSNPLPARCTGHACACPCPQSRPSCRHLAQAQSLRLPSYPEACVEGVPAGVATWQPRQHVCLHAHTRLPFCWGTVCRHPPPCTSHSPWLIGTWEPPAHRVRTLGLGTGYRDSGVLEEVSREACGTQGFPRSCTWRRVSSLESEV
Summary of the method: as §1

[18] = target: GluN1/GluN2B L783F+F784V (Rattus norvegicus, UniProt P35439+Q00960, F784V/L783F)
GluN1/GluN2B L783F+F784V, sequence (Q00960 27-1482 L783F/F784V, other chains not shown): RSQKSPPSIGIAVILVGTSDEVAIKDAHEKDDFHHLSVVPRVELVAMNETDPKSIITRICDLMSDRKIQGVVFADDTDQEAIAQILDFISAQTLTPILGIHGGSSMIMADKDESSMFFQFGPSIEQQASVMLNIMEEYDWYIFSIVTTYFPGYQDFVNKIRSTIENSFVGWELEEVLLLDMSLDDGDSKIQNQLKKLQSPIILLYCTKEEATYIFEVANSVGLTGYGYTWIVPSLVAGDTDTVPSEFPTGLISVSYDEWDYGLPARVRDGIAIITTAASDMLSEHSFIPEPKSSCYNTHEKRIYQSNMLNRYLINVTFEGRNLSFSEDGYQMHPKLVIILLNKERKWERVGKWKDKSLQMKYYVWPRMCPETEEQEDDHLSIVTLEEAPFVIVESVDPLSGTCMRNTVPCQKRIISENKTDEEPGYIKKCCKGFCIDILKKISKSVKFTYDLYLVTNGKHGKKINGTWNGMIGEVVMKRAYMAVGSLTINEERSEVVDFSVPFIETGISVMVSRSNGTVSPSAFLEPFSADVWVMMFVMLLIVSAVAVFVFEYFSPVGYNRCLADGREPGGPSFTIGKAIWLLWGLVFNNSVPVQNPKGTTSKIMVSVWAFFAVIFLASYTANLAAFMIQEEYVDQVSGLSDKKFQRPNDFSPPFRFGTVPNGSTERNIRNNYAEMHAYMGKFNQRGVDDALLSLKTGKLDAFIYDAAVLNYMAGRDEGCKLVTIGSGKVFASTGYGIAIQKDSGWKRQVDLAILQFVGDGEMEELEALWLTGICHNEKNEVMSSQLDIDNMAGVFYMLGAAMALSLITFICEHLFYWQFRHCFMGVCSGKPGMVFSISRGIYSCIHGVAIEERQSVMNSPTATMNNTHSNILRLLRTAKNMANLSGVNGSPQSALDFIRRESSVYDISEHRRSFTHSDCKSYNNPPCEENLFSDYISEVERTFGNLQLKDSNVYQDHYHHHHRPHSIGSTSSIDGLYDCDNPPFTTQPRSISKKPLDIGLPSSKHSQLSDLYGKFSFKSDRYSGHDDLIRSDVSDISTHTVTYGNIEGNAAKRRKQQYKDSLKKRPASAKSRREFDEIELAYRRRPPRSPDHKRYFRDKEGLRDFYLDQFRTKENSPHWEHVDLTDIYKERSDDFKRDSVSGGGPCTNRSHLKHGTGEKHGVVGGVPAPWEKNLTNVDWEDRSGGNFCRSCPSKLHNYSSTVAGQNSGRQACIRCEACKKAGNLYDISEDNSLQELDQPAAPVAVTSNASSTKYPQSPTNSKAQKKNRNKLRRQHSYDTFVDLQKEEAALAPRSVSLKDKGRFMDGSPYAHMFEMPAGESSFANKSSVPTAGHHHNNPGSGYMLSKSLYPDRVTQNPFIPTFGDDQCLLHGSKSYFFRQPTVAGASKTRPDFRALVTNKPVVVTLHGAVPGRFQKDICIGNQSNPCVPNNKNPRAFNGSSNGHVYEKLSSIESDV

- TCN-201 activity IC50 [1]: no inhibition was observed and N.E.
- Effect on responses activated by 100 μM glutamate [2]: did not affect responses
- TCN-201 activity Max. % inhibition [3]: 95 ± 2%
- TCN-201 activity nH [3]: 1.0
- TCN-201 activity Max. % inhibition [4]: 90 ± 3%
- TCN-201 activity nH [4]: 1.4
- TCN-201 activity Max. % inhibition [5]: 90 ± 3%
- TCN-201 activity nH [5]: 1.4
- TCN-201 activity Max. % inhibition [6]: 94 ± 2%
- TCN-201 activity nH [6]: 2.2
- Inhibition by 3 μM TCN-201 [7]: abolished
- TCN-201 activity Max. % inhibition [8]: 87 ± 3%
- TCN-201 activity nH [8]: 1.8
- TCN-201 activity Max. % inhibition [9]: 93 ± 4%
- TCN-201 activity nH [9]: 0.9
- TCN-201 activity Max. % inhibition [10]: 96 ± 1%
- TCN-201 activity nH [10]: 1.4
- TCN-201 activity Max. % inhibition [11]: 89 ± 3%
- TCN-201 activity nH [11]: 1.4
- Effect on responses activated by 100 μM glutamate [12]: did not affect responses
- TCN-201 activity Max. % inhibition [13]: 98 ± 1%
- TCN-201 activity nH [13]: 1.4
- TCN-201 activity Max. % inhibition [14]: 88 ± 5%
- TCN-201 activity nH [14]: 1.3
- Inhibition by 3 μM TCN-201 [15]: did not reduce inhibition
- TCN-201 activity IC50 [17]: did not inhibit and N.E.
- Kb [18]: 437 nM
- TCN-201 activity nH ([18]; 100 μM glutamate + 3 μM glycine): 1.3
Compound: O=C(NNC(=O)c1ccc(CNS(=O)(=O)c2ccc(F)c(Cl)c2)cc1)c1ccccc1 [TCN-201, 3-chloro-4-fluoro-N-[(4-[(2-(phenylcarbonyl)hydrazino)carbonyl]phenyl)methyl]-benzenesulfonamide]
- TCN-201 activity IC50 [16]: did not introduce TCN-201 sensitivity and N.E.
